SIRT5 inh: inhibitors of human sirtuin-5 desuccinylase; Q9NXA8; Purified SirT5, succinyl-peptide AMC, trypsin-coupled fluorescence; inhibition, % at 15 µM; 1.1% of 330,000 active; in the data active = inhibition above about 15%
Target sequence (Q9NXA8 whole entry, looked up): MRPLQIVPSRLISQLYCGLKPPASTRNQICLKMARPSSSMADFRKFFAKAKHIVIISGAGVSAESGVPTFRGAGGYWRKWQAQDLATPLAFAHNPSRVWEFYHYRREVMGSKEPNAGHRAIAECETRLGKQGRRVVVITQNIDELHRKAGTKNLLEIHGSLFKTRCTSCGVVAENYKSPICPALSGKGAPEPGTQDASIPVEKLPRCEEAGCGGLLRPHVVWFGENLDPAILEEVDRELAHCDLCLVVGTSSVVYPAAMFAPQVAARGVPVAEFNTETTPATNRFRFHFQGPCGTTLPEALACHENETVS
PDI inh: blocks human protein disulfide isomerase activity. P07237. PDI insulin aggregation turbidity, A650, 90 min. inhibition, % at 10 µM. 0.052% of 350,000 active. AID 588391;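 active = mean inhibition across replicates of 30% or more, whatever share of single replicates reach that level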
ERp5 block: ERp5 (human) disulfide isomerase inhibition. inhibition, % at 9.99 µM. 0.05% of 350,000 active. Q15084. ERp5 insulin aggregation, absorbance 650 nm, 90 min;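 active = mean replicate inhibition above about 25%, with every replicate also reaching it, limit read from the data, passing the limit was not always enough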
FN deposit inh: fibronectin deposition inhibition; AH1F fibroblasts, Alexa488-fibronectin deposition fluorescence, overnight; inhibition, % at 12.6 µM; 0.086% of 350,000 active;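 active = mean inhibition across replicates of 30% or more, regardless of how many single replicates reach that level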;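 note: positive control wells lacked labelled fibronectin entirely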
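Assay system: AH1F fibroblast monolayer, labelled fibronectin deposition. Amount: 10000 cells per well. Also added: labelled fibronectin 24 nM. Compound: single-point pinned compound. Incubation: cell attachment 1 h, compound and FN exposure overnight. Detection: fluorescence after three HBSS washes, excitation 485 nm, emission 525 nm. Read-out: inhibition of fibronectin deposition signal.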
AF4-AF9 inh: inhibitors of human MLL-AF4/AF9 interaction; P42568; AlphaScreen, biotin-AF4 peptide binding to FLAG-AF9; inhibition, % at 10 µM; 0.47% of 350,000 active;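 active = every replicate reaching a set inhibition limit, whatever the replicate mean, cut at about 25% in these data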;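 note: 0% = plate neutral control median and 100% = total signal loss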
Active calls of the source: *. This is a sample that favours compounds with a hit; in the whole collection about 1.3% have one here.

For COc1cc(C(=O)N(CCCO)Cc2cc3ccc(C)c(C)c3[nH]c2=O)cc(OC)c1OC the results were PDI inh -2 and FN deposit inh -19.
For CCC(=O)N1CCC2(CC1)CN[C@H](CO)c1c2c2ccc(OC)cc2n1C the results were SIRT5 inh -3, ERp5 block -7 and AF4-AF9 inh 0.
For C[C@@H]1CN([C@@H](C)CO)C(=O)Cc2cc(N(C)C)ccc2O[C@@H]1CN(C)Cc1ccc(-c2ccccc2)cc1 the results were SIRT5 inh 0, ERp5 block 1, FN deposit inh 6 and AF4-AF9 inh 42*.
`CCO[C@@H]1OC(C(=O)NCc2nc3ccccc3[nH]2)=C[C@H](c2csc3ccccc23)[C@H]1CCCO` gave SIRT5 inh 31*, PDI inh 9, ERp5 block 7, FN deposit inh 2 and AF4-AF9 inh 2.
Screening Cc1cc2ccccc2c(=O)n1CC(=O)NCCC1=CCCCC1 returned SIRT5 inh -2, PDI inh 0, ERp5 block 4, FN deposit inh 9 and AF4-AF9 inh -6.
COc1ccc2c3c([nH]c2c1)[C@@H](CO)N(C(C)=O)CC31CCN(C(=O)c2ccc3c(c2)OCO3)CC1 was read as SIRT5 inh -2, ERp5 block 5, FN deposit inh -4 and AF4-AF9 inh 25*.
`CC(OC(=O)c1ccc(NC(=O)CC#N)cc1)C(=O)NC(c1ccccc1)c1ccccc1` (stereo unspecified) gave SIRT5 inh 16*, PDI inh -3, ERp5 block 6, FN deposit inh -5 and AF4-AF9 inh -2.
Screening O=C1CC(c2ccccc2)Cc2nc3nc(C(F)(F)F)nn3cc21 (stereo unspecified) returned SIRT5 inh -1, PDI inh -10, ERp5 block -9 and AF4-AF9 inh 2.
Cc1ccc(NC(=O)NC(=O)N(c2ccccc2)S(C)(=O)=O)cc1 was read as PDI inh -3 and FN deposit inh -9.
`CC1CCC(C(C)C)C(OC(=O)Cn2c(-c3ccc(F)cc3)[n+](C)c3ccccc32)C1` (stereo unspecified) gave SIRT5 inh 1, PDI inh 2, ERp5 block -1, FN deposit inh -3 and AF4-AF9 inh -66.
Screening C=CCn1c(NCCO)nc2sc3c(c2c1=O)CCC3 returned PDI inh 0, ERp5 block 8, FN deposit inh 37* and AF4-AF9 inh 3.
For CC1CN(S(=O)(=O)c2ccc(CN3C(=O)c4cccnc4C3=O)s2)c2ccccc2O1 (stereo unspecified) the results were SIRT5 inh 24*, PDI inh -8, ERp5 block 6, FN deposit inh -4 and AF4-AF9 inh 2.
Screening Cc1noc(C)c1C(=O)N(C)C[C@@H]1OCc2ccccc2-c2c(n(C)c3ccccc23)C(=O)N([C@H](C)CO)C[C@H]1C returned SIRT5 inh 17*, PDI inh -2, ERp5 block -1, FN deposit inh 5 and AF4-AF9 inh 0.
For CCOC(=O)C1=CCC2C(=O)N(C3CCCCC3)C(=O)C12 (stereo unspecified) the results were SIRT5 inh 18*, ERp5 block 2, FN deposit inh -11 and AF4-AF9 inh -1.
For Cc1cc(C)cc(OCC(=O)Nc2ccccc2C(=O)N2CCOCC2)c1 the results were SIRT5 inh -1, PDI inh 37*, ERp5 block 1 and AF4-AF9 inh -1.
For CN1C(=O)C(N=Nc2ccc([N+](=O)[O-])cc2)SC1=S (stereo unspecified) the results were SIRT5 inh 0, PDI inh -6, ERp5 block -14, FN deposit inh 8 and AF4-AF9 inh 44*.
`CCOC(=O)c1cnc2ccc(C)cc2c1NCCN1CCOCC1` gave SIRT5 inh -4, PDI inh -3, ERp5 block -1, FN deposit inh 5 and AF4-AF9 inh -3.
Screening Cn1c(NCc2ccc(Cl)cc2)nc2ccccc21 returned SIRT5 inh 0, PDI inh 0, ERp5 block 4, FN deposit inh 8 and AF4-AF9 inh -1.
For O=C(Cc1n[nH]c(=O)c2ccccc12)N1CCN(c2ccc(F)cc2)CC1 the results were PDI inh 8, ERp5 block 2, FN deposit inh 8 and AF4-AF9 inh 3.
`COc1ccccc1CN1CCN(C(=O)c2cccc3ccccc23)CC1` gave SIRT5 inh -1, PDI inh 3, ERp5 block 5, FN deposit inh 4 and AF4-AF9 inh 6.
For COc1ccccc1-c1ccc2c(c1)O[C@@H](CN(C)CC1CCOCC1)[C@H](C)CN([C@H](C)CO)S2(=O)=O the results were SIRT5 inh 16*, ERp5 block 0, FN deposit inh -8 and AF4-AF9 inh -3.
For COc1cc(OC)c(C#N)c(S(=O)(=O)Cc2ccccc2)c1 the results were PDI inh 11.
CCC(=O)N1CC2(CCN(Cc3ccccc3Cl)CC2)c2c([nH]c3cc(OC)ccc23)[C@H]1CO was read as SIRT5 inh 5, ERp5 block 3, FN deposit inh -15 and AF4-AF9 inh 6.
For COc1ccccc1-c1cccc([C@@H]2C[C@H]3[C@H](CON3C)CN2C(=O)CCc2ccccc2)c1 the results were SIRT5 inh 17*, PDI inh -2, ERp5 block -14, FN deposit inh 7 and AF4-AF9 inh 6.
Screening O=C(C[C@@H]1C[C@@H]2c3cc(NC(=O)C4CCC4)ccc3O[C@@H]2[C@H](CO)O1)NC1CCCCC1 returned SIRT5 inh -1 and FN deposit inh -3.
CC(C)(O)c1[nH]c2ccc(C(F)(F)F)cc2c1C(C)(C)O was read as PDI inh -5, ERp5 block 0, FN deposit inh -10 and AF4-AF9 inh -7.
For Cc1nnc(SCC(=O)Nc2ncc3c(n2)CCCC3=O)s1 the results were PDI inh -11.
Screening O=C(O)c1ccc(OCc2ccc(C(=O)O)o2)cc1 returned SIRT5 inh -2, PDI inh 12, ERp5 block 0, FN deposit inh 2 and AF4-AF9 inh -2.
Screening COc1ccc(CC(=O)Nc2ccc(S(=O)(=O)N3CCN(C)CC3)cc2)cc1 returned SIRT5 inh 18*, PDI inh -6, ERp5 block -3, FN deposit inh 2 and AF4-AF9 inh 2.
C[C@H]1CN=C(Nc2ccccc2)N1CCCC1CCCC1 was read as SIRT5 inh -5, PDI inh 1, ERp5 block -1, FN deposit inh 13 and AF4-AF9 inh 4.
Screening COc1cccc(C#Cc2ccc3c(c2)[C@@H]2[C@@H](CCN2C(=O)c2ccccc2F)[C@@H](CO)N3C)c1 returned SIRT5 inh 4, ERp5 block 3, FN deposit inh -10 and AF4-AF9 inh 2.

Screens from PubChem BioAssay.
